# Compounds with a hit are over-represented: about 2.2% of the library has one in this group of screens.
# SUMO HTRF inh: inhibitors of in vitro SUMOylation cascade, primary screen, biochemical, HTRF, uHTS; SUMO-conjugating enzyme UBC9 (Homo sapiens), P63279; 0.36% of 290,000 active; inhibition, % at 35 µM; HTRF SUMOylation assay, SAE1/SAE2 + UBC9; in the data active = inhibition above about 50%, passing the limit was not always enough
# Target sequence (P63279 whole entry, looked up): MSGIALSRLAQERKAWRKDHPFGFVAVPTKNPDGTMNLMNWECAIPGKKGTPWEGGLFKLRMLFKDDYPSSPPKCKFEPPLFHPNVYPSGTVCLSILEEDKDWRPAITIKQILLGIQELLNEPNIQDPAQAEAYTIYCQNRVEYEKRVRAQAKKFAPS
# Apaf-1 inh: inhibitors of human Apaf-1 apoptosome, primary screen, biochemical, DEVD-Rh110 fluorescence, uHTS; AID 489030, 2010; inhibition, % at 20 µM; 0.71% of 330,000 active; Apoptotic protease-activating factor 1 (Homo sapiens), O14727; reconstituted apoptosome caspase-3 activity; active = inhibition of at least 40% at 20 µM;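 note: plate controls were DMSO wells for no effect and DEVD-CHO caspase inhibitor wells for full effect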
#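 detection = Rh110 fluorescence intensity | test system = biochemical Apaf-1 apoptosome reconstitution | also added = cytochrome c and DEVD-Rh110 substrate | schedule = 30 min plus 50 min, RT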
# UBC13 polyUb: UBC13 polyubiquitin chain formation inhibitors, primary screen, biochemical, TR-FRET, uHTS | inhibition, % at 20 µM | AID 485273, 2010 | 0.47% of 330,000 active; in the data active = inhibition above about 45%, passing the limit was not always enough
# Target sequence (P61088 whole entry, looked up): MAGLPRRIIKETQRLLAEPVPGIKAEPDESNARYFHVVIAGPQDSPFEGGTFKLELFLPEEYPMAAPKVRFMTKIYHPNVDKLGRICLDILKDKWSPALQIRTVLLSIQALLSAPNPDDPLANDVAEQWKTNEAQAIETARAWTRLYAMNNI
# Rin1 Abl inh: inhibitors of Rin1-Abl protein binding, primary screen, biochemical, TR-FRET; inhibition, % at 7.35 µM; Tyrosine-protein kinase ABL1 (Homo sapiens) + Ras and Rab interactor 1 (Homo sapiens), …; 0.4% of 360,000 active; in the data active = inhibition above about 5%, passing the limit was not always enough
# PAD4 FP inh: human PAD4 inhibitors, primary screen, biochemical, fluorescence polarization, 1536-well format; recombinant PAD4, RCA probe fluorescence polarization; AID 485272, 2010; Protein-arginine deiminase type-4 (Homo sapiens), Q9UM07; inhibition, % at 6.36 µM; 0.41% of 330,000 active;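 active = percent inhibition above a cutoff equal to the mean of all tested compounds plus 3 SD, cut at about 15% in these data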;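 note: 0% = PAD4 with RCA probe and DMSO and 100% = probe without PAD4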
# GSTO1 counter: inhibitors of recombinant GSTO1, primary screen, counter-screen for RBBP9 inhibitor project, biochemical, fluorescence polarization; activity-based probe fluorescence polarization; 1.1% of 300,000 active; AID 1974, 2009; inhibition, % at 5.96 µM; Glutathione S-transferase omega-1 (Homo sapiens), P78417;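 active = inhibition above the campaign mean inhibition plus 3 SD, cut at about 35% in these data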;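 note: 0% = GSTO1-1 with DMSO and 100% = wells lacking GSTO1-1 enzyme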
# Target sequence (P78417 whole entry, looked up): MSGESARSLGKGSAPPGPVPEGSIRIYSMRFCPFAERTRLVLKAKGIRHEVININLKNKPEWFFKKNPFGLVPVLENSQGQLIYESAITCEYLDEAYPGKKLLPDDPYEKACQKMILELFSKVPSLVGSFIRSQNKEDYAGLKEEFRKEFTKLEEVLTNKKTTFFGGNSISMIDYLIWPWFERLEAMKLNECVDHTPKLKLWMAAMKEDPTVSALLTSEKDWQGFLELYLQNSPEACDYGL
# Rin1-Abl confirm: Rin1-Abl binding inhibitor retest, confirmation, biochemical, TR-FRET; shares compounds with Rin1 Abl inh; AID 602124, 2011; 49% of 1,300 active; purified proteins; inhibition, % at 7.35 µM
# GFP quench: GFP fluorescence inhibitors and quenchers, artefact control for Rin1-Abl interaction inhibitor project, biochemical; shares compounds with Rin1 Abl inh; inhibitors/quenchers counterscreen; inhibition, % at 6.75 µM; 8.5% of 1,300 active; AID 602125, 2011;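 note: ABL1-eGFP fusion protein alone without its partner RIN1-SBP; 0% = protein with vehicle and 100% = wells lacking protein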
# GFP quench dose: GFP fluorescence inhibitors and quenchers, dose response, artefact control for Rin1-Abl interaction inhibitor project, biochemical; shares compounds with Rin1 Abl inh; GFP fluorescence interference/quenching counterscreen; IC50, µM; 230 tested, under 10 active; AID 602182, 2012; call rule not given here;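 note: ABL1-eGFP fusion protein alone without its RIN1 binding partner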
# * hit, by the source's call; / = no result given. Cut-off read from the data, not from the text of the source, unless noted: active = inhibition above about 6.5%; inactive = the rest.
SMILES,SUMO HTRF inh,Apaf-1 inh,UBC13 polyUb,Rin1 Abl inh,PAD4 FP inh,GSTO1 counter,Rin1-Abl confirm,GFP quench,others
COc1cc(/C=N/Nc2ccccn2)ccc1O,2,-22,-9,-4,4,9,/,/,
COCCCn1c(SCC(=O)Nc2ccc(C(C)=O)cc2)nc2ccccc2c1=O,-4,7,0,10*,-2,1,7.4*,1,
CCOC(=O)CCCCC(=O)c1[nH]c(=O)[nH]c1CSc1nc(C)cc(C)n1,6,-5,2,68*,-4,16,71*,0,GFP quench dose=>68
Cc1ccccc1OCC(=O)Nc1ccccc1-c1ccccc1,/,16,0,7.0*,1,-6,1,-1,
O=C(Nc1ccc(/C=C/c2nc3ccccc3o2)cc1)c1ccc(F)cc1,21,-2,-3,-1,1,2,/,/,
CCN(CC)c1ccc(C(=C2C=CC(=[N+](CC)CC)C=C2)c2ccc(N(CC)CC)cc2)cc1,/,/,/,19*,/,/,17*,52*,
COc1ccccc1C(=O)Nc1ccc(C(=O)N2CCCCC2)cc1,-4,-4,-1,14*,1,-2,13*,0,
C=CCN=c1scc(-c2ccco2)n1/N=C/c1ccc(O)c(O)c1O,45,9,10,11*,3,4,6,7.3*,
COc1ccc2c3c(cccc13)C(=O)CC2,0,/,/,12*,/,/,-3,-12,
O=C(NCC1CCN(c2ccc(S(=O)(=O)N3CCOCC3)cc2)CC1)Nc1ccccc1F,11,8,2,0,2,0,/,/,
CCOC(=O)c1c(CN2CCN(C)CC2)oc2ccc(OC)cc12,7,-13,7,-2,-4,7,/,/,
CC[n+]1c(C)n(C)c2cc(S(=O)(=O)N(C)C)ccc21,17,3,-4,8.9*,0,1,-1,-3,
O=C(NNC(=O)c1cc(O)c(O)c(O)c1)NC1CCCCC1,-1,2,12,22*,2,36*,22*,14*,
CCOC(=O)N1c2ccccc2Sc2ccccc21,4,-2,1,2,1,0,/,/,
CCOC(=O)c1nc2ccccc2nc1C,-3,3,-6,-1,-1,0,/,/,
O=C(C1CCN(c2nnc(N3CCCC3=O)s2)CC1)N1CCN(Cc2ccc3c(c2)OCO3)CC1,-10,/,/,10*,/,/,5,-1,
COc1ccc(CNS(=O)(=O)CCNC(=O)c2ccc3c(c2)OCO3)cc1,/,4,-2,2,-2,-3,/,/,
CCc1ccc(OC2=NS(=O)(=O)c3ccccc32)cc1,-15,/,/,3,/,/,/,/,
Cc1ccc(-c2nnc(SCC(=O)Nc3nccs3)n2N)cc1,-24,-11,24,8.0*,-2,2,9.9*,0,
Cn1c(=O)[nH]c(=O)c2c1nc(NCc1ccco1)n2Cc1ccccc1Cl,3,-28,5,13*,3,5,18*,-1,GFP quench dose=>68
CCCNC(=O)c1cc(C2CCCCN2C(=O)c2ccc3c(c2)CCO3)on1 (configuration not stated),/,/,/,15*,/,/,-3,1,
CCN(CC)C(=O)C1=C(C)N(Cc2ccccc2)C(=O)C(CC(=O)NCCCN(C)C)C1 (configuration not stated),/,/,/,-1,/,/,/,/,
Cc1ccc2[nH]c3c(c2c1)CN(C(=O)CN1CCN(C(=O)c2ccco2)CC1)CC3,14,19,-1,/,-10,7,/,/,
CCOc1ccc(NC(=O)Nc2ccc3nsnc3c2)cc1,22,0,3,-5,1,11,/,/,
C[C@H](NC(=O)c1ncn2c1c(=O)[nH]c1ccc(Br)cc12)c1ccccc1,/,/,/,7.9*,/,/,-22,0,
SMILES,SUMO HTRF inh,Apaf-1 inh,UBC13 polyUb,Rin1 Abl inh,PAD4 FP inh,GSTO1 counter,Rin1-Abl confirm,GFP quench,others
Cc1cc(C(=O)Nc2c[nH]c(=O)[nH]c2=O)ccc1[N+](=O)[O-],-1,1,-3,10*,3,5,-1,-1,
CC(C)n1ncc2c(C(=O)Nc3ccc(S(C)(=O)=O)cc3)cc(C3CC3)nc21,/,10,-8,-2,-10,/,/,/,
FC(F)(F)c1cnc(NNC(=S)Nc2ccccc2Cl)c(Cl)c1,-29,-1,-14,5.7*,3,2,-1,0,
CN(CC(=O)Nc1ccc(C#N)cc1)Cc1ccc(Cl)c(Cl)c1,-39,2,3,6.1*,-2,0,0,-1,
COc1ccc(CCCc2nnc(SCC(=O)Nc3nccs3)n2C)cc1C,-4,9,9,8.4*,-3,5,5,3,
CCOC(=O)c1ccc(-c2c(C)cc3oc(=O)cc(-c4ccccc4)c3c2C)cc1,/,19,/,-2,2,/,/,/,
COc1ccc(C(=O)Nc2ccc(O)cc2C(=O)O)cc1,9,2,0,11*,-5,-4,9.8*,2,
O=C(O)c1ccccc1SC1CC(=O)N(c2ccccc2)C1=O (configuration not stated),-8,-8,-4,-2,6,12,/,/,
CCCCC[C@@H]1C=C(C(=O)O)[C@H](c2ccc(Cl)cc2)N1S(=O)(=O)c1ccc(C)cc1,/,6,-28,8.2*,-1,/,-3,0,
CCOC(=O)C1(C)CCN1C(=O)c1cc(-c2ccc(Cl)cc2)oc1C (configuration not stated),/,/,/,-1,/,/,/,/,
OCc1cccc(-c2csc(C(O)c3ccccc3)n2)c1 (configuration not stated),/,/,/,2,/,/,/,/,
CC(=O)c1c(C)[nH]c(C(=O)OCC(=O)N(Cc2ccccc2)C(C)(C)C)c1C,/,18,-9,-1,/,/,/,/,
CC1=CC(C)(C)Nc2ccc(C)cc21,1,-14,6,4,-1,-4,/,/,

# Source: PubChem BioAssay (several laboratories)
